Results from ChEMBL document CHEMBL4387708, “Enhancement of Benzothiazoles as Pteridine Reductase-1 Inhibitors for the Treatment of Trypanosomatidic Infections” (J Med Chem, 2019).
Activity calls are given as the source filed them. No cut-off for these calls is given here.

Legend:
Trypanosoma cruzi = test: Growth inhibition of trypomastigote form of Trypanosoma cruzi Y infected in human U2OS cells at 50 uM measured after 72 hrs by DRAQ5 DNA dye based confocal microscopic analysis relative to control; format: organism-based; settings: for inhibition at 50 µM: Trypanosoma cruzi, Y, U2OS, read-out: GI; for growth inhibition (GI): trypanosoma cruzi, 50 µM
Leishmania infantum = test: Growth inhibition of luciferase expressing Leishmania infantum axenic amastigotes infected in human THP1 cells at 10 uM measured after 72 hrs by steady-glo luminescence assay relative to control; format: organism-based; settings: leishmania infantum, 72 h, 10 µM
Pteridine reductase 1 = biological target: T1, Pteridine reductase 1 (Leishmania major, UniProt Q01782); test: Inhibition of Leishmania major pteridine reductase 1 using di-hydrobiopterine as substrate in presence of NADPH
T1 sequence (Q01782 whole entry): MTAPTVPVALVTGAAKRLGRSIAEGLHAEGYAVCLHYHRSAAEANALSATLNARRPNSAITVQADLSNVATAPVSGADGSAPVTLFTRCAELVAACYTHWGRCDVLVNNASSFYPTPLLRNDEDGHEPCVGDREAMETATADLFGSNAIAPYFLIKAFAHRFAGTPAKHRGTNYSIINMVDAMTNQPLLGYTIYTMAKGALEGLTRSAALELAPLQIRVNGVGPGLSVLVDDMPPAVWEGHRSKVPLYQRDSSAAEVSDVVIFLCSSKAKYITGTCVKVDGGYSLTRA
How it was run: (§1)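 Photometric PTR1 assay with NADPH and dihydrobiopterin substrate. H₄B formation is coupled non-enzymatically to cytochrome c reduction, read as signal increase at 550 nm.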

[1] = Inhibition of N-terminal His-tagged Trypanosoma brucei pteridine reductase 1 using di-hydrobiopterine as substrate measured at 1 min interval for 50 mins in presence of NADPH; how it was run: as §1
Trypanosoma brucei [2] = test: Inhibition of N-terminal His-tagged Trypanosoma brucei pteridine reductase 1 at 50 uM using di-hydrobiopterine as substrate measured at 1 min interval for 50 mins in presence of NADPH relative to control; how it was run: as §1
[3] = biological target: T2, Pteridine reductase 1 (Leishmania major) (UniProt Q01782); test: Inhibition of Leishmania major pteridine reductase 1 at 50 uM using di-hydrobiopterine as substrate in presence of NADPH relative to control; how it was run: as §1
T2 sequence (whole entry): T1 sequence (Q01782 whole entry)

Trypanosoma brucei [4] = test: Growth inhibition of Trypanosoma brucei bloodstream forms at 10 uM measured after 72 hrs by resazurin-based fluorescence assay relative to control; format: organism-based; settings: for inhibition at 10 µM: Trypanosoma brucei, read-out: GI
[5] = biological target: Voltage-gated inwardly rectifying potassium channel KCNH2 (Homo sapiens, UniProt Q12809); test: Displacement of Tracer Red from human ERG by fluorescence polarization assay
Chain of Voltage-gated inwardly rectifying potassium channel KCNH2 (Q12809 whole entry): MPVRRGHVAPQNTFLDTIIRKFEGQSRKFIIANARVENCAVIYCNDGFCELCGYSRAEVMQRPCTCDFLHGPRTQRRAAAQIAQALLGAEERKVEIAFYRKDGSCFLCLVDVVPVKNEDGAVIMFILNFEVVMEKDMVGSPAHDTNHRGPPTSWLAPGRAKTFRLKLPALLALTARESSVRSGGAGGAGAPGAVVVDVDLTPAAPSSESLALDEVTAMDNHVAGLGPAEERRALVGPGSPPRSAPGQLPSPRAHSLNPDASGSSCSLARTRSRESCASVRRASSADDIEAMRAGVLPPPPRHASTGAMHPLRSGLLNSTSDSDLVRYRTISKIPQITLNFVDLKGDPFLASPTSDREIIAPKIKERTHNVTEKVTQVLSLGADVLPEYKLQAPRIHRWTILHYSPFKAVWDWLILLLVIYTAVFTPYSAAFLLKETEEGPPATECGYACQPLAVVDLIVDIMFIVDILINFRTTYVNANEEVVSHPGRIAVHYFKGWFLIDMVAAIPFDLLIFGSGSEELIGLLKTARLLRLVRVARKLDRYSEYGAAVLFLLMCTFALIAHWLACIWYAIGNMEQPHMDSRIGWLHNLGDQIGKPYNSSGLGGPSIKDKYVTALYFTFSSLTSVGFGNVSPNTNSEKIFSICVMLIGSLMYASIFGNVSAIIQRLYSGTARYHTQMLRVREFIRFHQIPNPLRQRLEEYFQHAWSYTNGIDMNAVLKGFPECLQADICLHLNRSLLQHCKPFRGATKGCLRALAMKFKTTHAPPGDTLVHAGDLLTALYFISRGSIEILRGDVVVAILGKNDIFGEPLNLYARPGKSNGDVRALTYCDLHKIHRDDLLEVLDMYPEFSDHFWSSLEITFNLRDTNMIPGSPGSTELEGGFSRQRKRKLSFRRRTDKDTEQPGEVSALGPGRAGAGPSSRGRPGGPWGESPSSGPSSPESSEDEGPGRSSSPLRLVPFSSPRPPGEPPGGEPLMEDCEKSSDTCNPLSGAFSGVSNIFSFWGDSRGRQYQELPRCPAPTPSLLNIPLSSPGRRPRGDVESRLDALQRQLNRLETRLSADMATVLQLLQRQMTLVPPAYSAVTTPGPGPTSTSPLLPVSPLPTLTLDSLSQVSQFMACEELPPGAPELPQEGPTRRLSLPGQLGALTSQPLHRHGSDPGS

Cytochrome P450 1A2 = biological target: T3, Cytochrome P450 1A2 (Homo sapiens, UniProt P05177); test: Inhibition of human CYP1A2 expressed in baculovirus infected insect cells using beetle D-luciferin as substrate preincubated for 30 mins followed by NADPH addition and measured after 30 mins by CYP450-Glo assay
T3 sequence (P05177 whole entry): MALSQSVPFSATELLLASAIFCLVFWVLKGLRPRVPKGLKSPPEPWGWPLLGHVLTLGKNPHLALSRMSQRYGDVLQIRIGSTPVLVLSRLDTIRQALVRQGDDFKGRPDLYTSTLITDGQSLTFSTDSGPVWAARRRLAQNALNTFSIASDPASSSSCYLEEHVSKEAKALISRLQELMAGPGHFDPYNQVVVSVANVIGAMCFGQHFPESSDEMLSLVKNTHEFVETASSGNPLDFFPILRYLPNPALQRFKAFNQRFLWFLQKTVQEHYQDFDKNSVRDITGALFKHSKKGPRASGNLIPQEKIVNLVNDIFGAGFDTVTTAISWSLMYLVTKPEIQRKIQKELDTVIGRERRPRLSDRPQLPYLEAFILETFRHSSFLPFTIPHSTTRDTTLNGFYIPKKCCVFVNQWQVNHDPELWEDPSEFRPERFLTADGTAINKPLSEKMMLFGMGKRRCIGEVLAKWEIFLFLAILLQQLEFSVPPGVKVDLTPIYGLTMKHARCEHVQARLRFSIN

Cytochrome P450 2C9 = Cytochrome P450 2C9 (Homo sapiens, UniProt P11712); test: Inhibition of human CYP2C9 expressed in baculovirus infected insect cells using beetle D-luciferin as substrate preincubated for 30 mins followed by NADPH addition and measured after 30 mins by CYP450-Glo assay
Chain of Cytochrome P450 2C9 (P11712 whole entry): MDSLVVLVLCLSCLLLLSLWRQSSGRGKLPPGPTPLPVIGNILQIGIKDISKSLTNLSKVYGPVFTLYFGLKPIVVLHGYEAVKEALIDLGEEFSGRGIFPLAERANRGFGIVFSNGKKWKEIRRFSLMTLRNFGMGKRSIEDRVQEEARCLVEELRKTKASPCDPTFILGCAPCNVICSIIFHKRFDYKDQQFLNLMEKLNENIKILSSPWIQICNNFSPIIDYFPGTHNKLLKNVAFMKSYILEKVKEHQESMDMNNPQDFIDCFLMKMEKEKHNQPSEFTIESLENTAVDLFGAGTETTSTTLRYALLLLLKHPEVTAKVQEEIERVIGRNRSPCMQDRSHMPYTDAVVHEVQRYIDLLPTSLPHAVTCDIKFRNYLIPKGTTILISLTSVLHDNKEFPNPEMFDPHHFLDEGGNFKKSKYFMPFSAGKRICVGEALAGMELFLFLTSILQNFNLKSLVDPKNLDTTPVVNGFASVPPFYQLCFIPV

Cytochrome P450 2C19 = Cytochrome P450 2C19 (Homo sapiens, UniProt P33261); test: Inhibition of human CYP2C19 expressed in baculovirus infected insect cells using beetle D-luciferin as substrate preincubated for 30 mins followed by NADPH addition and measured after 30 mins by CYP450-Glo assay
Chain of Cytochrome P450 2C19 (P33261 whole entry): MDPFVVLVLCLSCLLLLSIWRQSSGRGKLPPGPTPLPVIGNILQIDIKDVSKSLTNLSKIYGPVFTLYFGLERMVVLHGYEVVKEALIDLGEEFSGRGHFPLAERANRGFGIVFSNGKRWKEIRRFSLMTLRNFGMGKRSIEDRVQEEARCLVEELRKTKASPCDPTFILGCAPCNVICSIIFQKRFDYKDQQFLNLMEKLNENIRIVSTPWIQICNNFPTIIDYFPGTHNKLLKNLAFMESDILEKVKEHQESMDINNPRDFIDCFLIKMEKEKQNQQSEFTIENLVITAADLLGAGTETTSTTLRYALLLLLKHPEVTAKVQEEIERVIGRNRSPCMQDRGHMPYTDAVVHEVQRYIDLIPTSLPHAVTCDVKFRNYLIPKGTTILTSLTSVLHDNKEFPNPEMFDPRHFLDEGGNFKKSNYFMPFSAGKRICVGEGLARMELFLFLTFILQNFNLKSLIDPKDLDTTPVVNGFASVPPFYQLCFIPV

Cytochrome P450 2D6 = Cytochrome P450 2D6 (Homo sapiens, UniProt P10635); test: Inhibition of human CYP2D6 expressed in baculovirus infected insect cells using beetle D-luciferin as substrate preincubated for 30 mins followed by NADPH addition and measured after 30 mins by CYP450-Glo assay
Chain of Cytochrome P450 2D6 (P10635 whole entry): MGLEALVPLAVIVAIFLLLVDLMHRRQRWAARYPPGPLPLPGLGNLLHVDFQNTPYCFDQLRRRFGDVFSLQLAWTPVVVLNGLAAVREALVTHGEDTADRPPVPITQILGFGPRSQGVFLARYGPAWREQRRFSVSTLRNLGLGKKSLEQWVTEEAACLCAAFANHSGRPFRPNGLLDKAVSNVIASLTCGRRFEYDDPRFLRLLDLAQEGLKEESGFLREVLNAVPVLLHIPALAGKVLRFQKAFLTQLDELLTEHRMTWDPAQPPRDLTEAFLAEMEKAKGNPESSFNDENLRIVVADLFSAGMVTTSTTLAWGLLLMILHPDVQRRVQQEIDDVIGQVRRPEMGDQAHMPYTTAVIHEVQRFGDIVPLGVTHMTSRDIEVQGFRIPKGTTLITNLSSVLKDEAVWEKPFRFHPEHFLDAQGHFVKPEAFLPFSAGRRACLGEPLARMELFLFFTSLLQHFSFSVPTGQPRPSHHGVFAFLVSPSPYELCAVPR

Cytochrome P450 3A4 = Cytochrome P450 3A4 (Homo sapiens, UniProt P08684); test: Inhibition of human CYP3A4 expressed in baculovirus infected insect cells using beetle D-luciferin as substrate preincubated for 30 mins followed by NADPH addition and measured after 30 mins by CYP450-Glo assay
Chain of Cytochrome P450 3A4 (P08684 whole entry): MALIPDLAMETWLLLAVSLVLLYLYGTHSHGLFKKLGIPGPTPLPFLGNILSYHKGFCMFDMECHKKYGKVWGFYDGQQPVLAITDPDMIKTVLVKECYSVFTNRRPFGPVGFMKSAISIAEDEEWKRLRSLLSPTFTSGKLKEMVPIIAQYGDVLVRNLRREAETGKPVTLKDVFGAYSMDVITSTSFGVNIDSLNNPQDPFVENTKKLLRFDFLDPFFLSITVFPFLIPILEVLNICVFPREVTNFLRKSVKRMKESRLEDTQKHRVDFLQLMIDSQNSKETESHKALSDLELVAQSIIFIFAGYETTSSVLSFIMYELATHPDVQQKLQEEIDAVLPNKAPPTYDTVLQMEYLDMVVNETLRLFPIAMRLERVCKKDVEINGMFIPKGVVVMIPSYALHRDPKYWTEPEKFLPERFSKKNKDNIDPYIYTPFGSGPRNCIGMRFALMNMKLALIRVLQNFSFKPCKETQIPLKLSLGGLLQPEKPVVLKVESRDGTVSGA

[6] = Cytotoxicity against human A549 cells after 48 hrs by Celltiter-glo assay; format: cell-based
[7] = Cytotoxicity against human THP1 cells after 72 hrs by MTT assay; format: cell-based, THP-1; settings: read-out: NOAEL
[8] = Cytotoxicity against human U2OS cells assessed as reduction in cell number; format: cell-based
[9] = Mitochondrial toxicity in human 786-O cells measured after 6 hrs by MitoTracker Red chloromethyl-X-rosamine based assay; format: cell-based, 786-0
[10] = Selectivity ratio of IC50 for Leishmania major pteridine reductase 1 to IC50 for N-terminal His-tagged Trypanosoma brucei pteridine reductase 1

Row | SMILES | inhibition at 50 µM (Trypanosoma cruzi) | growth inhibition (GI) (Leishmania infantum) | IC50 (Pteridine reductase 1; read-out: IC50) | IC50 [1] | inhibition (Trypanosoma brucei [2]) | inhibition [3] | inhibition at 10 µM (Trypanosoma brucei [4]) | IC50 [5] | IC50 (Cytochrome P450 1A2) | IC50 (Cytochrome P450 2C9) | IC50 (Cytochrome P450 2C19) | IC50 (Cytochrome P450 2D6) | IC50 (Cytochrome P450 3A4) | GI50 at 48 h [6] | MNTC at 72 h [7] | GI50 [8] | IC50 at 6 h [9] | Ratio IC50 [10] | growth inhibition (GI) (Trypanosoma cruzi) | IC50 (Pteridine reductase 1) | other results
1 | Nc1nc2c(C(=O)NCc3ccccc3)cc(O)c(O)c2s1 | 5.85% | Non-Toxic | 30.1 µM | 30.9 µM | > 60% | > 60% | 15% | > 25 µM | > 25 µM | > 25 µM | > 25 µM | < 10 µM | < 10 µM | 10 to 25 µM | > 25 µM | > 25 µM | 10 to 25 µM | 2 to 100 |  |  | 
2 | Nc1nc2c(C(=O)NCc3ccc(Cl)c(Cl)c3)cc(O)c(O)c2s1 | 18.3% | Non-Toxic | 36.8 µM | 32.3 µM | > 60% | > 60% | 16% | > 25 µM | > 25 µM | > 25 µM | > 25 µM | < 10 µM | < 10 µM | > 25 µM | > 25 µM | > 25 µM | > 25 µM | 2 to 100 |  |  | 
3 | Nc1nc2ccc(OC(F)(F)F)cc2s1 [RILUZOLE] |  | Non-Toxic | 94.1 µM | 15.1 µM | > 60% | > 60% |  |  |  |  |  |  |  | 10 to 25 µM | > 25 µM | > 25 µM | > 25 µM |  | Non-Toxic |  | growth inhibition (GI) (Trypanosoma brucei [4]; trypanosoma brucei, 10 µM): Non-Toxic
4 | Nc1nc2ccc(C(=O)N(Cc3ccccc3)Cc3ccc(Cl)c(Cl)c3)cc2s1 | 62.1% | Non-Toxic |  | 12 µM | > 60% | inactive | 26% | > 25 µM | > 25 µM | < 10 µM | < 10 µM | < 10 µM | < 10 µM | > 25 µM | > 25 µM | > 25 µM | 10 to 25 µM | 2 to 100 |  | Not Active | 
5 | Nc1nc2ccc(C(=O)NCCc3c[nH]c4ccccc34)cc2s1 | 1.64% | Non-Toxic |  | 23.3 µM | > 60% | inactive | 27% | > 25 µM | > 25 µM | > 25 µM | 10 to 25 µM | > 25 µM | > 25 µM | > 25 µM | > 25 µM | > 25 µM | > 25 µM | 2 to 100 |  | Not Active | 
6 | Nc1nc2ccc(SCc3ccccc3)cc2s1 |  | Non-Toxic | 81 µM | 1.9 µM | > 60% | > 60% | 14% | > 25 µM | < 10 µM | > 25 µM | < 10 µM | < 10 µM | 10 to 25 µM | > 25 µM | 10 to 25 µM | > 25 µM | > 25 µM | 2 to 100 | Non-Toxic |  | 
